Source: ChEMBL document CHEMBL4138310 (J Med Chem, 2018)

Tests used:
[1] = test system: Human immunodeficiency virus 1; test: Antiviral activity against wild-type HIV1 pNL4-3 infected in human MT4 cells assessed as inhibition of virus-induced cytopathic effect after 5 days in presence of 50 % of human serum by MTT assay; type: functional, organism-based; details: Human immunodeficiency virus 1, pNL4-3, MT4, 120 h
Outline: (§1)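 MT-4 cells inoculated with HIV-1 pNL4-3, then given an equal volume of compound at several concentrations in 1% DMSO solution with 10% FBS. Incubated 5 days at 37 °C in CO2, in triplicate. MTT read by optical density, percent reduction of cytopathic effect calculated, and EC50 fitted to the median-effect equation. Values averaged over n = 3; the 50% human serum condition was run alongside.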

[2] = Ratio of EC50 for inhibition of protease L10F/V32I/M46I/I47V/Q58E/I84V mutant in HIV1 A17 infected in human MT4 cells to EC50 for wild-type HIV-1 pNL4-3 infected in human MT4 cells; type: functional, Human immunodeficiency virus 1
Outline: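 Ratio of EC50 values from MT-4 cytopathic-effect MTT assays (5 days, 37 °C, triplicate, median-effect fit). Numerator is LPV-resistant strain A1711, denominator is wild-type HIV-1 pNL4-3.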

[3] = Ratio of EC50 for DRV-resistant protease V32I/L33F/I54M/V82I mutant in HIV1 transfected in 293T cells to EC50 for wild-type HIV-1 pNL4-3 infected in CMVdeltaR8.91 transfected 293T cells; type: functional, Human immunodeficiency virus 1
Outline: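 Ratio of IC50 values from the 293T luciferase reporter lentiviral vector assay. Numerator is vector carrying DRV-resistant protease (V32I/L33F/I54M/I84V or V32I/L33F/I54M/V82I), denominator is wild-type pNL4-3-based vector.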

[4] = test system: Human immunodeficiency virus 1; test: Antiviral activity against wild-type HIV1 pNL4-3 infected in CMVdeltaR8.91 transfected 293T cells after 48 hrs by lentiviral vector-based luciferase reporter gene assay; type: functional, organism-based; details: Human immunodeficiency virus 1, pNL4-3, HEK-293T
Outline: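 pNL4-3-based luciferase reporter lentiviral vector made by transfecting 293T cells with pCMV-ΔR8.91 (wild-type or V32I/L33F/I54M/V82I or V32I/L33F/I54M/I84V protease) plus luciferase transfer and envelope plasmids, with or without inhibitor. After 48 h, fresh 293T cells infected with vector. IC50 for suppression of luciferase transduction taken from dose-response curve.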

[5] = test system: Human immunodeficiency virus 1; test: Antiviral activity against wild-type HIV1 pNL4-3 infected in human MT4 cells assessed as inhibition of virus-induced cytopathic effect after 5 days in absence of human serum by MTT assay; type: functional, organism-based; details: Human immunodeficiency virus 1, pNL4-3, MT4, 120 h; outline: as §1
[6] = Cytotoxicity against human MT4 cells after 5 days by MTT assay; type: cell-based; details: read-out: TD50
Outline: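 Uninfected MT-4 cells given compound at several concentrations in 1% DMSO solution with 10% FBS. Incubated 5 days at 37 °C in CO2, in triplicate. Viability read by MTT optical density, with TD50 taken as the cytotoxic measure.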

[7] = test system: Human immunodeficiency virus 1; test: Ratio of EC50 for wild-type HIV1 pNL4-3 infected in human MT4 in presence of 50% of human serum to EC50 for wild-type HIV-1 pNL4-3 infected in human MT4 in absence of human serum; type: functional
Outline: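 Serum binding effect calculated as the pNL4-3 EC50 in 50% human serum divided by the EC50 in 0% serum, using MT-4 cytopathic-effect MTT assays run for 5 days at 37 °C.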

[8] = Ratio of EC50 for DRV-resistant protease V32I/L33F/I54M/I84V mutant in HIV1 transfected in 293T cells to EC50 for wild-type HIV-1 pNL4-3 infected in CMVdeltaR8.91 transfected 293T cells; type: functional, Human immunodeficiency virus 1
[9] = biological target: Protease (Human immunodeficiency virus 1) (UniProt Q9YQ12); test: Inhibition of recombinant HIV1 protease at 1 nM using H-Lys-Ala-Arg-Val-Tyr-Phe(p-NO2)-Glu-Ala-Nle-NH2 as substrate preincubated for 5 mins followed by substrate addition measured after 3 hrs by fluorescence-based assay
Outline: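 Recombinant HIV-1 protease (40 ng/mL stock in pH 5.0 acetate/EDTA/NaCl/2-mercaptoethanol/NP-40/glycerol) mixed with inhibitor (10 nM solution in DMSO) in 200 mM MES-NaOH pH 5.5 with 2 mM DTT, 2 mM EDTA and 1 M NaCl. Preincubated 5 min at 37 °C, then 1.0 mM substrate solution added and incubated 3 h at 37 °C. Stopped with 1 N HCl. The Lys-Ala-Arg-Val-Tyr-OH product was quantified by RP-HPLC with fluorescence (Ex 275, Em 305 nm). Single determination.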

COc1cccc2cc(C(=O)N[C@H](C(=O)N[C@@H](Cc3ccccc3)[C@H](O)C(=O)N3CSC(C)(C)[C@H]3C(=O)NCc3c(C)cccc3C)[C@H]3CCOC3)oc12
EC50 [1]: 0.08 µM | Ratio EC50 [2]: >8 | Ratio EC50 [3]: 0.2 | EC50 [4]: 0.00171 µM | EC50 [5]: < 0.003 µM | CC50 at 120 h [6]: 11 µM | Ratio EC50 [7]: >27 | Ratio EC50 [8]: 0.7 | inhibition [9]: 97%
